Measurements as given in paper PMC4817271 (Journal of medicinal chemistry, 2015).

Experiments:
[1] = Mouse IP tissue distribution with P-gp inhibitor 109 pretreatment; format: in vivo
Method in brief: (§1)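 Mice were pretreated with the P-gp inhibitor elacridar at 20 mg/kg 1 h before the test compound. Test compound was given ip at 30 mg/kg as a fine homogeneous suspension in 10% Tween-80 in water (n=2). Brain and plasma were sampled 15 min after dosing. Kp = total brain/total plasma; Kp,uu = (brain fu × total brain)/(plasma fu × total plasma).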

P-gp = test: as above; format: in vivo; conditions: mouse, brain, ip, with 109 (elacridar), 20 mg/kg, dosed 1 h before compound 58
Method in brief: as §1

Rat IV PK = format: in vivo
Method in brief: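 Rats received test compound iv at 0.2 mg/kg as a solution in 9% EtOH, 38% PEG 400 and 53% DMSO (1 mg/mL dosing solution), n=2. Plasma time course gave half-life, plasma clearance and volume of distribution at steady state.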

human M1 = biological target: T1, human M1 (Homo sapiens, UniProt P11229); test: Human M1 functional assay; format: cell-based; conditions: up to the highest concentration tested (30 μM)
T1 sequence (P11229 1-460): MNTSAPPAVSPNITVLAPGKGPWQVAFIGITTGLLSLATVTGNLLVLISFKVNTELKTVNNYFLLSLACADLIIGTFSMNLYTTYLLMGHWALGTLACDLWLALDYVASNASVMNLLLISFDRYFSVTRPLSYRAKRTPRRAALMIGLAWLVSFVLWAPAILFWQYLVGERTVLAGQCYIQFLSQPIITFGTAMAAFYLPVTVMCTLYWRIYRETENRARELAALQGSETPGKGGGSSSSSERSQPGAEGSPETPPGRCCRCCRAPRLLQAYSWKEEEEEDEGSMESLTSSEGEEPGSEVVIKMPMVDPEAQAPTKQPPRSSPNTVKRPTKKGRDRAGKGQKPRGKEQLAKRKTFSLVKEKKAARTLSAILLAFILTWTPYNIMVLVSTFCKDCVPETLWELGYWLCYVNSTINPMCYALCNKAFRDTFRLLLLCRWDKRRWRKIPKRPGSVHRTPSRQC

[2] = Mouse IP tissue distribution; format: in vivo
Method in brief: (§2)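 Single time point tissue distribution in mice or rats (n=2). Test compound was given ip at 30 mg/kg as a fine homogeneous suspension in 10% Tween-80 in water. Brain and plasma concentrations were taken 15 min after dosing. Kp = total brain/total plasma; Kp,uu = unbound brain (brain fu × total brain)/unbound plasma (plasma fu × total plasma).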

[3] = Protein binding in rat brain homogenates; format: in vitro ADME; conditions: brain homogenate
P-gp (MDR1) = P-gp (MDR1) (Homo sapiens, UniProt P08183); test: Permeability in MDR1-MDCK cells; format: in vitro ADME; conditions: dog (MDCK cells), human MDR1 expressed
[4] = system: panel of 68 clinically relevant GPCRs, ion channels, kinases, and transporters; test: Radioligand binding assay panel; conditions: 10 μM; significant = more than 50% inhibition of radioligand binding
[5] = Rat IP tissue distribution; format: in vivo
Method in brief: as §2

[6] = Intrinsic clearance in rat liver microsomes, predicted hepatic clearance; format: in vitro ADME
Method in brief: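 Test compound was incubated with rat liver microsomes to give intrinsic clearance (CLint), which was converted to predicted hepatic clearance. Compounds were binned against hepatic blood flow: low (<1/3), moderate (1/3 to 2/3) or high (>2/3).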

[7] = Rat plasma protein binding; format: in vitro ADME
[8] = Rat iv cassette PK tissue distribution; format: in vivo; conditions: 0.2 mg/kg
Method in brief: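 Cassette dosing in rats: iv at 0.2 mg/kg per compound, as a solution in 8% EtOH, 30% PEG 400 and 62% DMSO (2 mg/mL total), n=2. Single time point brain and plasma sampling at 15 min after dose. Kp = total brain/total plasma; Kp,uu = (brain fu × total brain)/(plasma fu × total plasma).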

[9] = Protein binding in mouse brain homogenates; format: in vitro ADME; conditions: brain homogenate
[10] = system: other members of the mGlu family; test: Fold-shift selectivity experiments versus other mGlus; format: cell-based; conditions: effect of 10 μM compound on orthosteric agonist CRC
rat mGlu2 = rat mGlu2 (Rattus norvegicus, UniProt P31421); test: Calcium mobilization mGlu2 assay; format: cell-based; conditions: for IC50: average of n ≥ 3
Method in brief: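 Fluorescence calcium-mobilization read-out in a cell line stably co-expressing rat mGlu2 and the promiscuous G-protein Gα15. Test compound was applied up to 30 μM, and NAM activity was measured as inhibition of the glutamate response. Values are the average of n=3. LLE = pIC50 − cLogP, with cLogP calculated by software.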

[11] = Mouse plasma protein binding; format: in vitro ADME
[12] = mouse ip 30 mg/kg, 15 min after dose, 109 dosed 1 h prior at 20 mg/kg
[13] = mouse ip 30 mg/kg, 15 min after dose
[14] = rat ip 30 mg/kg, 15 min after dose

Chain of rat mGlu2 (P31421 19-872): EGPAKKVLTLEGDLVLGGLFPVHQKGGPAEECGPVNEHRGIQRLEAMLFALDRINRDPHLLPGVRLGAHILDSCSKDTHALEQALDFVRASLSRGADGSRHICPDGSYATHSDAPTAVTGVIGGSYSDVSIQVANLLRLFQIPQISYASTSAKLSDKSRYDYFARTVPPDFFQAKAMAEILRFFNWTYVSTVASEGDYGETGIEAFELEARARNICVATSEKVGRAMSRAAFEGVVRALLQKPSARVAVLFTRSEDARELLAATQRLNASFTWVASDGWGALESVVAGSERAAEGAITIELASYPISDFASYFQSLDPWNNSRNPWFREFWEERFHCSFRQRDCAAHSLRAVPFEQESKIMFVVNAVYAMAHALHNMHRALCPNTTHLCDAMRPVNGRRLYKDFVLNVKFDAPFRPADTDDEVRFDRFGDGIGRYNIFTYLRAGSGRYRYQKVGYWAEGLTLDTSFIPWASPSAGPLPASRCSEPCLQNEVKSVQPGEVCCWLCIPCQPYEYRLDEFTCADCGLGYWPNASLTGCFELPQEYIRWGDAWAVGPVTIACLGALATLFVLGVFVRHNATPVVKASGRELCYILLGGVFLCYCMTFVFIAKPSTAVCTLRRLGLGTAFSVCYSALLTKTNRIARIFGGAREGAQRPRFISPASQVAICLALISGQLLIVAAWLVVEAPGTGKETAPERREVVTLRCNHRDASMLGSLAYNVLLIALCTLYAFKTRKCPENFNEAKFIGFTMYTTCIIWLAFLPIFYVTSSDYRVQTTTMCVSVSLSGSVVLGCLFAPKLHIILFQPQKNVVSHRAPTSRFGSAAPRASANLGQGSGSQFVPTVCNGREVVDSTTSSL
Chain of P-gp (MDR1) (P08183 whole entry): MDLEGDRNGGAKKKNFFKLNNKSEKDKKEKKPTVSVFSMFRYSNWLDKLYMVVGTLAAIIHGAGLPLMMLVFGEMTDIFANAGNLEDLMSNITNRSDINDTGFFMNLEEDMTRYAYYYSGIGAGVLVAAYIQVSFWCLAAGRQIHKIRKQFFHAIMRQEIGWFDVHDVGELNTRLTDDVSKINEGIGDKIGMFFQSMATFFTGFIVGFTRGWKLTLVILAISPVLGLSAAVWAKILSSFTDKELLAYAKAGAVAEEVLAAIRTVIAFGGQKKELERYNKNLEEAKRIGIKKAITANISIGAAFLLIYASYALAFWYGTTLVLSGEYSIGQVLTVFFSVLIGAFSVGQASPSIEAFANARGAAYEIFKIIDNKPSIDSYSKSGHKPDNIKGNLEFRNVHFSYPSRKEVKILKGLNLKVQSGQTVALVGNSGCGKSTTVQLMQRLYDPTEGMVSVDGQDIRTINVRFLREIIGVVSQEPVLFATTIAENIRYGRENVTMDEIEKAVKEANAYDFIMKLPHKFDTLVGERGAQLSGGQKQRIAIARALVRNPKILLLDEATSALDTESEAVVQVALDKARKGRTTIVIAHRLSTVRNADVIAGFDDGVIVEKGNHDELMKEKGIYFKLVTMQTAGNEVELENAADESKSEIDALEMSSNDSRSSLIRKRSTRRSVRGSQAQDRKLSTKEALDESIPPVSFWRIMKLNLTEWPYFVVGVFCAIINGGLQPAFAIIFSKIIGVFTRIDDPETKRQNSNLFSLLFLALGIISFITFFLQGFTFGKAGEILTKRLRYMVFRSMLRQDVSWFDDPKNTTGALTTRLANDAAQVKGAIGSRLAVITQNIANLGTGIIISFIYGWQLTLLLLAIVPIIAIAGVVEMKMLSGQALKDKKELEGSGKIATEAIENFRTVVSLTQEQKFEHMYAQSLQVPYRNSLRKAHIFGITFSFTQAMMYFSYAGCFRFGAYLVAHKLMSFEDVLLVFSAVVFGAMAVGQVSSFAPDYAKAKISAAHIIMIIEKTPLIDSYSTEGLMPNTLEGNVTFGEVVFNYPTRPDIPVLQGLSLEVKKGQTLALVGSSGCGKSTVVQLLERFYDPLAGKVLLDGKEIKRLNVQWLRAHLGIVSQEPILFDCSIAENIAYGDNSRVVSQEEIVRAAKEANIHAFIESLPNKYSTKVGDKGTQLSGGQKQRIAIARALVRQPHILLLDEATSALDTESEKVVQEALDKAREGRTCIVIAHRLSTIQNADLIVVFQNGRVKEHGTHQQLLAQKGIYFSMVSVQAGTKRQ

C[C@@H]1CN(Cc2ccc3c(c2)c(=O)c(C(N)=O)cn3-c2ccc(F)cc2)C[C@H](C)O1 [Compound 58, 6-((cis-2,6-Dimethylmorpholino)methyl)-1-(4-fluorophenyl)-4-oxo-1,4-dihydroquinoline-3-carboxamide]
unbound brain exposure relative to mGlu2 IC50 ([1]; 30 mg/kg ip with P-gp inhibitor pretreatment): more than 5 fold | increase of exposure in the brain after pretreatment with 109 (elacridar) ([1]; mouse ip 30 mg/kg): more than 6 fold | brain concentration [1, 12]: 4580 nm | plasma concentration [1, 12]: 2160 nm | Kp at 15 min (P-gp): 2.1 | Kp uu at 15 min (P-gp): 1.7 | clearance in vivo (Rat IV PK; rat iv time course study): high clearance | Vd (Rat IV PK; rat, plasma, iv, 0.2 mg/kg): 13.3 L/kg | clearance (Rat IV PK; rat, plasma, iv, 0.2 mg/kg): 75.8 mL/min/kg | half-life (Rat IV PK; rat, plasma, iv, 0.2 mg/kg, half-life, rat iv time course study): ~2 h | half-life (Rat IV PK; rat, plasma, iv, 0.2 mg/kg, t1/2, rat iv 0.2 mg/kg): 2.35 h | human M1 activity (human M1): no activity | brain concentration [2, 13]: 716 nm | plasma concentration [2, 13]: 1820 nm | Kp at 0.25 h ([2]; mouse, brain, ip, 30 mg/kg): 0.39 | Kp uu at 0.25 h ([2]; mouse, brain, ip, 30 mg/kg): 0.32 | concentration at 15 min ([2]; mouse, brain, ip, 30 mg/kg, brain concentration, mouse ip 30 mg/kg): 716 nM | concentration at 15 min ([2]; mouse, brain, ip, 30 mg/kg, unbound brain concentration, mouse ip 30 mg/kg): 184 nM | fraction unbound [3]: 0.191 | fraction unbound ([3]; mouse): 0.25 to 0.3 | Papp A→B (P-gp (MDR1)): 1.54 ×10⁻⁶ cm/s | Papp B→A (P-gp (MDR1)): 79.7 ×10⁻⁶ cm/s | efflux ratio (P-gp (MDR1)): 52 | ancillary pharmacology, radioligand binding panel responses [4]: no significant responses | brain concentration [5, 14]: 760 nM | plasma concentration [5, 14]: 3900 nM | Kp at 0.25 h ([5]; rat, brain, ip, 30 mg/kg): 0.2 | Kp uu at 0.25 h ([5]; rat, brain, ip, 30 mg/kg): 0.12 | concentration at 15 min ([5]; rat, brain, ip, 30 mg/kg, unbound brain concentration, rat ip 30 mg/kg): 145 nM | predicted hepatic clearance group ([6]; binned from CLint in rat liver microsomes): low–moderate | rat CLhep ([6]; predicted hepatic clearance based on CLint in rat liver microsomes): 24.5 mL/min/kg | unbound in rat plasma [7]: approximately 30% | fraction unbound ([7]; rat, plasma): 0.306 | Kp at 0.25 h ([8]; brain): 0.32 | Kp uu at 0.25 h ([8]; brain): 0.23 | concentration at 15 min ([8]; brain): 18 nM | concentration at 15 min ([8]; plasma): 56.9 nM | fraction unbound [9]: 0.257 | activity at the other mGlus [10]: no activity | LLE (rat mGlu2; LLE = pIC50 – cLogP): 3.59 | % Glu max ± SEM (rat mGlu2; amplitude of response in presence of 30 μM test compound as percentage of maximal response (100 μM glutamate)): 1.48 ± 0.29% | IC50 (rat mGlu2; mGlu2 IC50, calcium mobilization): 207 nM | IC50 (rat mGlu2; mGlu2 pIC50 ± SEM, calcium mobilization): 204 nM | fraction unbound [11]: 0.315
